In ChEMBL document CHEMBL3351230, “Synthesis of 2-anilinopyridine dimers as microtubule targeting and apoptosis inducing agents” (Bioorg Med Chem, 2014):
Values belong to the compound of their own block, whether it stands above or below them. Calls of active or inactive are those of the source. The rule behind the calls is not given here.

Legend:
MCF7 = experiment: Antiproliferative activity against human MCF7 cells assessed as growth inhibition after 48 hrs by SRB assay; conditions: MCF7, 48 h
DU-145 [1] = experiment: Cell cycle arrest in human DU145 cells assessed as cells accumulation at G0/G1 phase at 2 uM after 48 hrs by propidium iodide staining-based flow cytometric analysis (reference value: 84.75%); format: functional
DU-145 [2] = experiment: Induction of apoptosis in human DU145 cells assessed as mitochondrial membrane potential drop measured as necrotic cells at 2 uM after 48 hrs using JC-1 staining-based flow cytometry (reference value: 0%); format: functional
A549 = experiment: Antiproliferative activity against human A549 cells assessed as growth inhibition after 48 hrs by SRB assay; conditions: A549, 48 h
DU-145 [3] = experiment: Induction of apoptosis in human DU145 cells assessed as late apoptotic cells at 2 uM after 48 hrs by annexin V-FITC/propidium iodide staining-based flow cytometric analysis (reference value: 1.96%); format: functional
DU-145 [4] = experiment: Cell cycle arrest in human DU145 cells assessed as cells accumulation at G2/M phase at 2 uM after 48 hrs by propidium iodide staining-based flow cytometric analysis (reference value: 6.81%); format: functional
DU-145 [5] = experiment: Cell cycle arrest in human DU145 cells assessed as cells accumulation at SubG1 phase at 2 uM after 48 hrs by propidium iodide staining-based flow cytometric analysis (reference value: 3.52%); format: functional
Tubulin = experiment: Inhibition of tubulin polymerization (unknown origin) after 1 hr by fluorescence analysis; format: protein-complex assay, Homo sapiens
In short: (§1)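 Fluorescence-reporter tubulin polymerization kit. Tubulin (3 mg/mL) in PEM buffer with 1 mM GTP, with or without compound (3 µM, or 2.5–15 µM for IC50). Fluorescence (ex 360 / em 420 nm) was followed for 1 h at 37 °C. IC50 is the concentration giving 50% inhibition of assembly versus control. Data are mean ± SD of two experiments in triplicate, with E7010 as positive control.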

DU-145 [6] = experiment: Antiproliferative activity against human DU145 cells assessed as growth inhibition after 48 hrs by SRB assay; conditions: DU-145, 48 h
DU-145 [7] = experiment: Induction of apoptosis in human DU145 cells assessed as necrotic cells at 2 uM after 48 hrs by annexin V-FITC/propidium iodide staining-based flow cytometric analysis (reference value: 0.22%); format: functional
DU-145 [8] = experiment: Induction of apoptosis in human DU145 cells assessed as early apoptotic cells at 2 uM after 48 hrs by annexin V-FITC/propidium iodide staining-based flow cytometric analysis (reference value: 0.71%); format: functional
DU-145 [9] = experiment: Induction of apoptosis in human DU145 cells assessed as mitochondrial membrane potential drop measured as early apoptotic cells at 2 uM after 48 hrs using JC-1 staining-based flow cytometry (reference value: 9.1%); format: functional
DU-145 [10] = experiment: Cell cycle arrest in human DU145 cells assessed as cells accumulation at S phase at 2 uM after 48 hrs by propidium iodide staining-based flow cytometric analysis (reference value: 4.18%); format: functional
Tubulin (Homo sapiens) [11] = target: T1, Tubulin (Homo sapiens) (UniProt P68371+Q9H4B7+P0DPH7+P68366+Q13509+Q71U36+P04350+Q3ZCM7+P07437+P68363+Q9BQE3+Q6PEY2+Q13885+Q9BVA1+Q9BUF5); experiment: Displacement of colchicine from tubulin (unknown origin) at 5 to 25 uM after 60 mins by competitive binding assay; format: protein-complex assay
In short: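 Compound (5, 10, 15, 20, 25 µM) was co-incubated with 4 µM colchicine and 3 µM tubulin in 30 mM Tris buffer for 60 min at 37 °C. Tubulin–colchicine fluorescence was read at ex 350 / em 435 nm. Buffer blank was subtracted and values were normalized to DMSO control (F/F0). Nocodazole or E7010 served as positive control and taxol as negative control.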

DU-145 [12] = experiment: Induction of apoptosis in human DU145 cells assessed as viable cells at 2 uM after 48 hrs by annexin V-FITC/propidium iodide staining-based flow cytometric analysis (reference value: 97.12%); format: functional; conditions: DU-145, 48 h, read-out: Activity
DU-145 [13] = experiment: Induction of apoptosis in human DU145 cells assessed as mitochondrial membrane potential drop measured as viable cells at 2 uM after 48 hrs using JC-1 staining-based flow cytometry (reference value: 0%); format: functional
DU-145 [14] = experiment: Induction of apoptosis in human DU145 cells assessed as mitochondrial membrane potential drop measured as late apoptotic cells at 2 uM after 48 hrs using JC-1 staining-based flow cytometry (reference value: 90.9%); format: functional
DU-145 [15] = experiment: Induction of apoptosis in human DU145 cells assessed as induction of DNA fragmentation at 1 uM after 48 hrs by agarose gel electrophoresis; format: functional, cell-based
In short: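 DU-145 cells (1×10^6, six-well) were seeded 24 h, then treated at 1 µM for 48 h. Lysates were digested with SDS/RNase A for 2 h at 56 °C, then proteinase K for 2 h at 37 °C. DNA was precipitated with ammonium acetate and ethanol at −80 °C, dissolved in TE, and resolved on 2% agarose against a 100 bp marker.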

DU-145 [16] = experiment: Induction of apoptosis in human DU145 cells assessed as mitochondrial membrane potential drop measured as late apoptotic cells at 1 uM after 48 hrs using JC-1 staining-based flow cytometry (reference value: 90.9%); format: functional
DU-145 [17] = experiment: Induction of apoptosis in human DU145 cells assessed as mitochondrial membrane potential drop measured as early apoptotic cells at 1 uM after 48 hrs using JC-1 staining-based flow cytometry (reference value: 9.1%); format: functional
DU-145 [18] = experiment: Induction of apoptosis in human DU145 cells assessed as late apoptotic cells at 1 uM after 48 hrs by annexin V-FITC/propidium iodide staining-based flow cytometric analysis (reference value: 1.96%); format: functional
Tubulin (Homo sapiens) [19] = target: T1, Tubulin (Homo sapiens); experiment: Inhibition of tubulin polymerization (unknown origin) at 3 uM after 1 hr by fluorescence analysis; format: protein-complex assay
In short: as §1

DU-145 [20] = experiment: Induction of apoptosis in human DU145 cells assessed as increase in caspase 3 activation at 2 uM after 48 hrs by ELISA; format: functional
In short: (§2)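 DU-145 cells were treated at 1 or 2 µM for 48 h, pelleted and PBS-washed. Pellets were lysed 15 min and centrifuged at 20,000 rpm for 15 min. Caspase-3 activity in the supernatant was measured by a colorimetric ELISA-based kit per the manufacturer. Activity is expressed as fold over untreated control, mean ± SD of two experiments in triplicate.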

DU-145 [21] = experiment: Induction of apoptosis in human DU145 cells assessed as viable cells at 1 uM after 48 hrs by annexin V-FITC/propidium iodide staining-based flow cytometric analysis (reference value: 97.12%); format: functional; conditions: DU-145, 48 h, read-out: Activity
DU-145 [22] = experiment: Cell cycle arrest in human DU145 cells assessed as cells accumulation at SubG1 phase at 1 uM after 48 hrs by propidium iodide staining-based flow cytometric analysis (reference value: 3.52%); format: functional
DU-145 [23] = experiment: Cell cycle arrest in human DU145 cells assessed as cells accumulation at G2/M phase at 1 uM after 48 hrs by propidium iodide staining-based flow cytometric analysis (reference value: 6.81%); format: functional
DU-145 [24] = experiment: Induction of apoptosis in human DU145 cells assessed as mitochondrial membrane potential drop measured as viable cells at 1 uM after 48 hrs using JC-1 staining-based flow cytometry (reference value: 0%); format: functional
DU-145 [25] = experiment: Cell cycle arrest in human DU145 cells assessed as cells accumulation at S phase at 1 uM after 48 hrs by propidium iodide staining-based flow cytometric analysis (reference value: 4.18%); format: functional
DU-145 [26] = experiment: Induction of apoptosis in human DU145 cells assessed as mitochondrial membrane potential drop measured as necrotic cells at 1 uM after 48 hrs using JC-1 staining-based flow cytometry (reference value: 0%); format: functional
DU-145 [27] = experiment: Induction of apoptosis in human DU145 cells assessed as reduction in mitochondrial membrane potential at 2 uM after 48 hrs using JC-1 staining-based flow cytometry; format: functional, cell-based
DU-145 [28] = experiment: Induction of apoptosis in human DU145 cells assessed as increase in caspase 3 activation at 1 uM after 48 hrs by ELISA; format: functional
In short: as §2

DU-145 [29] = experiment: Induction of apoptosis in human DU145 cells assessed as early apoptotic cells at 1 uM after 48 hrs by annexin V-FITC/propidium iodide staining-based flow cytometric analysis (reference value: 0.71%); format: functional
DU-145 [30] = experiment: Cell cycle arrest in human DU145 cells assessed as cells accumulation at G0/G1 phase at 1 uM after 48 hrs by propidium iodide staining-based flow cytometric analysis (reference value: 84.75%); format: functional
DU-145 [31] = experiment: Induction of apoptosis in human DU145 cells assessed as necrotic cells at 1 uM after 48 hrs by annexin V-FITC/propidium iodide staining-based flow cytometric analysis (reference value: 0.22%); format: functional

Structure (SMILES): COc1ccc(Nc2ncccc2NC(=O)c2cccnc2Nc2cc(OC)c(OC)c(OC)c2)cc1
GI50 (MCF7): > 100 µM
GI50 (A549): > 100 µM
GI50 (DU-145 [6]): > 100 µM

Structure (SMILES): COc1ccc(Nc2ncccc2NC(=O)c2cccnc2Nc2ccc(F)cc2)cc1
GI50 (MCF7): > 100 µM
GI50 (A549): 4.1 µM
GI50 (DU-145 [6]): 6.6 µM

Structure (SMILES): O=C(Nc1cccnc1Nc1ccc(F)cc1)c1cccnc1Nc1cc(C(F)(F)F)cc(C(F)(F)F)c1
GI50 (MCF7): > 100 µM
Activity (DU-145 [15]): Active
Activity (DU-145 [1]): 53.38%
Activity (DU-145 [16]): 89.4%
Activity (DU-145 [2]): 0%
Activity (DU-145 [17]): 10.6%
Activity (DU-145 [18]): 14.03%
GI50 (A549): 39.2 µM
Activity (DU-145 [3]): 16.53%
Activity (DU-145 [4]): 41.19%
Activity (DU-145 [5]): 2.41%
inhibition (Tubulin (Homo sapiens) [19]): 64.3%
fold change (FC) (DU-145 [20]): 2
viability at 1 µM (DU-145 [21]): 80.4%
IC50 (Tubulin): 2.16 µM
GI50 (DU-145 [6]): 0.99 µM
Activity (DU-145 [22]): 4.64%
Activity (DU-145 [7]): 1.84%
Activity (DU-145 [8]): 5.97%
Activity (DU-145 [9]): 32.6%
Activity (DU-145 [10]): 1.77%
inhibition (Tubulin (Homo sapiens) [11]): Active
viability at 2 µM (DU-145 [12]): 75.7%
Activity (DU-145 [23]): 32.49%
Activity (DU-145 [24]): 0%
Activity (DU-145 [25]): 1.63%
Activity (DU-145 [26]): 0%
inhibition (DU-145 [27]): Active
Activity (DU-145 [13]): 0%
fold change (FC) (DU-145 [28]): 2
Activity (DU-145 [29]): 4.28%
Activity (DU-145 [30]): 57.93%
Activity (DU-145 [31]): 1.27%
Activity (DU-145 [14]): 67.4%

Structure (SMILES): O=C(Nc1cccnc1Nc1ccccc1)c1cccnc1Nc1ccc(F)cc1
GI50 (MCF7): > 100 µM
GI50 (A549): > 100 µM
GI50 (DU-145 [6]): 7.7 µM

Second part, led by results:

GI50 (MCF7): 1.25 µM
GI50 (A549): 1.31 µM
IC50 (Tubulin): 2.4 µM
GI50 (DU-145 [6]): 1.81 µM
inhibition (Tubulin (Homo sapiens) [11]): Active
Structure (SMILES): COc1ccc(S(=O)(=O)Nc2cccnc2Nc2ccc(O)cc2)cc1 [ABT-751]
Activity (DU-145 [1]): 54.38%
Activity (DU-145 [2]): 0%
Activity (DU-145 [3]): 17.72%
Activity (DU-145 [4]): 36.52%
Activity (DU-145 [5]): 4.11%
Activity (DU-145 [7]): 1.01%
Activity (DU-145 [8]): 3.93%
Activity (DU-145 [9]): 18.1%
Activity (DU-145 [10]): 2.94%
viability at 2 µM (DU-145 [12]): 77.3%
Activity (DU-145 [13]): 0%
Activity (DU-145 [14]): 81.9%

GI50 (MCF7): > 100 µM
GI50 (A549): > 100 µM
GI50 (DU-145 [6]): 21.2 µM
Structure (SMILES): COc1ccc(Nc2ncccc2NC(=O)c2cccnc2Nc2ccc(OC)cc2)cc1

GI50 (MCF7): 17.3 µM
GI50 (A549): 18.5 µM
GI50 (DU-145 [6]): > 100 µM
Structure (SMILES): COc1ccc(Nc2ncccc2C(=O)Nc2cccnc2Nc2ccc(F)cc2)cc1

GI50 (MCF7): 5.4 µM
GI50 (A549): 3.2 µM
GI50 (DU-145 [6]): 4.8 µM
Structure (SMILES): O=C(Nc1cccnc1Nc1ccccc1)c1cccnc1Nc1cc(C(F)(F)F)cc(C(F)(F)F)c1
